Assay results from ChEMBL document CHEMBL1914331, “N-O chemistry for antibiotics: discovery of N-alkyl-N-(pyridin-2-yl)hydroxylamine scaffolds as selective antibacterial agents using nitroso Diels-Alder and ene chemistry” (J Med Chem, 2011).
In brackets after ≈: the same amount, converted by molar mass.

What was measured:
[1] = test system: HeLa; assay: Cytotoxicity against human HeLa cells; format: cell-based
[2] = test system: PC-3; assay: Cytotoxicity against human PC3 cells; format: cell-based
[3] = test system: Micrococcus luteus; assay: Antimicrobial activity against Micrococcus luteus ATCC 10240 assessed after 18 hrs by broth microdilution method; format: functional; conditions: ATCC 10240, 18 h
Outline: (§1)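 CLSI broth microdilution in cation-adjusted MHII broth. 20 mM DMSO stocks were diluted to 512 µM, then serially 2-fold, giving final 128–0.0625 µM with 5×10⁵ CFU/mL inoculum. Incubated 18 h at 37 °C. MIC90 was the lowest concentration giving 90% inhibition by visual turbidity versus DMSO wells. Run in triplicate.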

[4] = test system: Enterococcus faecalis; assay: Antimicrobial activity against Enterococcus faecalis ATCC 49532 assessed after 18 hrs by broth microdilution method; format: functional; conditions: ATCC 49532, 18 h; outline: as §1
[5] = test system: Micrococcus luteus; assay: Antimicrobial activity against Micrococcus luteus ATCC 10240 after 24 hrs by Kirby-Bauer agar diffusion assay; format: functional
Outline: (§2)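 Modified Kirby-Bauer well diffusion. Overnight LB cultures (18–24 h) were standardized in 0.9% saline to 0.5 McFarland and mixed into melted MHII agar at 47–50 °C, giving ~5×10³ CFU/mL. 9 mm wells received 50 µL of 2.0 mM compound in 10:1 MeOH:DMSO. Plates were incubated 24 h at 37 °C, then growth-inhibition zone diameter was measured (mm) by caliper.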

[6] = test system: MCF7; assay: Cytotoxicity against human MCF7 cells; format: cell-based
[7] = test system: Enterococcus faecalis; assay: Antimicrobial activity against Enterococcus faecalis ATCC 49532 after 24 hrs by Kirby-Bauer agar diffusion assay; format: functional; outline: as §2
[8] = test system: Staphylococcus aureus; assay: Antimicrobial activity against Staphylococcus aureus SG511 after 24 hrs by Kirby-Bauer agar diffusion assay; format: functional; outline: as §2
[9] = test system: Staphylococcus aureus; assay: Antimicrobial activity against Staphylococcus aureus SG511 assessed after 18 hrs by broth microdilution method; format: functional; conditions: SG511, 18 h; outline: as §1

For `ON(Cc1ccc(OC(F)(F)F)cc1)c1ccccn1`, the Activity [1] was “Non-toxic”, the Activity [2] was “Non-toxic” and the MIC90 [3] was 128 µM (≈ 36.4 µg/mL). The MIC90 [4] was > 128 µM, the “diameter of the inhibition zone (DIZ)” value [5] was 17 mm and the Activity [6] was “Non-toxic”. For the same compound, the “diameter of the inhibition zone (DIZ)” value [7] was 15 mm, the “diameter of the inhibition zone (DIZ)” value [8] was 14 mm and the MIC90 [9] was > 128 µM.
In the case of `CC(=O)ON(Cc1ccccc1)c1ccccn1`, the Activity [1] was “Non-toxic”, the Activity [2] was “Non-toxic” and the MIC90 [3] was 128 µM (≈ 31 µg/mL). The MIC90 [4] was > 128 µM, the “diameter of the inhibition zone (DIZ)” value [5] was 20 mm and the Activity [6] was “Non-toxic”. The “diameter of the inhibition zone (DIZ)” value [7] was 11 mm, the “diameter of the inhibition zone (DIZ)” value [8] was 12 mm and the MIC90 [9] was > 128 µM.
With `C=C(C)C(C)N(O)c1ccc(Br)cn1` (racemic) the Activity [1] was “Non-toxic”, the Activity [2] was “Non-toxic” and the MIC90 [3] was 4 µM (≈ 1.03 µg/mL). The MIC90 [4] was > 128 µM, the “diameter of the inhibition zone (DIZ)” value [5] was 35 mm and the Activity [6] was “Non-toxic”. For the same compound, the “diameter of the inhibition zone (DIZ)” value [7] was 19 mm, the “diameter of the inhibition zone (DIZ)” value [8] was 17 mm and the MIC90 [9] was > 128 µM.
With `C=C(C)C(C)N(O)c1ccc(I)cn1` (racemic) the Activity [1] was “Non-toxic”, the Activity [2] was “Non-toxic” and the MIC90 [3] was 2 µM (≈ 0.608 µg/mL). The MIC90 [4] was > 128 µM, the “diameter of the inhibition zone (DIZ)” value [5] was 38 mm and the Activity [6] was “Non-toxic”. The “diameter of the inhibition zone (DIZ)” value [7] was 19 mm, the “diameter of the inhibition zone (DIZ)” value [8] was 12 mm and the MIC90 [9] was > 128 µM.
For `ON(Cc1ccccc1)c1cccnc1`, the Activity [1] was “Non-toxic”, the Activity [2] was “Non-toxic” and the MIC90 [3] was ≥ 128 µM. For the same compound, the MIC90 [4] was > 128 µM, the “diameter of the inhibition zone (DIZ)” value [5] was 15 mm and the Activity [6] was “Non-toxic”. The “diameter of the inhibition zone (DIZ)” value [7] was 0 mm, the “diameter of the inhibition zone (DIZ)” value [8] was 16 mm and the MIC90 [9] was > 128 µM.
In the case of `C=C(C)C(C)(C)N(O)c1ccccn1`, the Activity [1] was “Non-toxic”, the Activity [2] was “Non-toxic” and the MIC90 [3] was 4 µM (≈ 0.769 µg/mL). The MIC90 [4] was > 128 µM, the “diameter of the inhibition zone (DIZ)” value [5] was 33 mm and the Activity [6] was “Non-toxic”. For the same compound, the “diameter of the inhibition zone (DIZ)” value [7] was 18 mm, the “diameter of the inhibition zone (DIZ)” value [8] was 15 mm and the MIC90 [9] was 128 µM (≈ 24.6 µg/mL).
For `C=CCN(O)c1ccccn1`, the Activity [1] was “Non-toxic”, the Activity [2] was “Non-toxic” and the MIC90 [3] was > 128 µM. For the same compound, the MIC90 [4] was > 128 µM, the “diameter of the inhibition zone (DIZ)” value [5] was 14 mm and the Activity [6] was “Non-toxic”. The “diameter of the inhibition zone (DIZ)” value [7] was 12 mm, the “diameter of the inhibition zone (DIZ)” value [8] was 0 mm and the MIC90 [9] was > 128 µM.
With `C=C(C)C(C)(C)N(O)c1cc(C)on1` the Activity [1] was “Non-toxic”, the Activity [2] was “Non-toxic” and the “diameter of the inhibition zone (DIZ)” value [5] was >14 mm. The Activity [6] was “Non-toxic”.
`ON(c1ccc(Br)cn1)[C@@H]1CCC=C[C@H]1OCc1ccccc1` (relative stereo) was tested, and the Activity [1] was “Non-toxic”, the Activity [2] was “Non-toxic” and the “diameter of the inhibition zone (DIZ)” value [5] was >14 mm. The Activity [6] was “Non-toxic”.
With `COc1ccc(CON(Cc2ccc(OC(F)(F)F)cc2)c2ccccn2)cc1` the Activity [1] was “Non-toxic”, the Activity [2] was “Non-toxic” and the “diameter of the inhibition zone (DIZ)” value [5] was “<=14 mm”. The Activity [6] was “Non-toxic”.
In the case of `Cc1cc(N(O)[C@@H]2C=CC(OC(C)(C)C)C2)no1` (mixture of isomers), the Activity [1] was “Non-toxic”, the Activity [2] was “Non-toxic” and the “diameter of the inhibition zone (DIZ)” value [5] was >14 mm. The Activity [6] was “Non-toxic”.
`CC(C)OC1C=C[C@@H](N(O)c2ccc(Br)cn2)C1` (mixture of isomers) was tested, and the Activity [1] was “Non-toxic”, the Activity [2] was “Non-toxic” and the “diameter of the inhibition zone (DIZ)” value [5] was >14 mm. The Activity [6] was “Non-toxic”.
For `CC(C)(C)OC(=O)NO`, the Activity [1] was “Non-toxic”, the Activity [2] was “Non-toxic” and the “diameter of the inhibition zone (DIZ)” value [5] was “<=14 mm”. For the same compound, the Activity [6] was “Non-toxic”.
`O=Nc1ccccn1` was tested, and the Activity [1] was “Non-toxic”, the Activity [2] was “Non-toxic” and the “diameter of the inhibition zone (DIZ)” value [5] was “<=14 mm”. The Activity [6] was “Non-toxic”.
In the case of `CO[C@@H]1C=CC[C@H]1N(O)c1ncccc1C` (racemic), the Activity [1] was “Non-toxic”, the Activity [2] was “Non-toxic” and the “diameter of the inhibition zone (DIZ)” value [5] was >14 mm. The Activity [6] was “Non-toxic”.
`Cc1cccc(N(O)[C@@H]2C=C[C@@H](OC(C)(C)C)C2)n1` (relative stereo) was tested, and the Activity [1] was “Non-toxic”, the Activity [2] was “Non-toxic” and the “diameter of the inhibition zone (DIZ)” value [5] was >14 mm. The Activity [6] was “Non-toxic”.
`CC(C)O[C@@H]1C=CC[C@H]1N(O)c1ccc(Br)cn1` (racemic) was tested, and the Activity [1] was “Non-toxic”, the Activity [2] was “Non-toxic” and the “diameter of the inhibition zone (DIZ)” value [5] was >14 mm. For the same compound, the Activity [6] was “Non-toxic”.
With `Cc1cccc(N(O)[C@@H]2C=C[C@@H](OC(C)C)CC2)n1` (racemic) the Activity [1] was “Non-toxic”, the Activity [2] was “Non-toxic” and the “diameter of the inhibition zone (DIZ)” value [5] was >14 mm. The Activity [6] was “Non-toxic”.
For `O=C(Cc1ccccc1)N1OC2C=CC1C2` (racemic), the Activity [1] was “Non-toxic”, the Activity [2] was “Non-toxic” and the “diameter of the inhibition zone (DIZ)” value [5] was “<=14 mm”. For the same compound, the Activity [6] was “Non-toxic”.
For `Cc1cccc(N(O)[C@@H]2CCC=C[C@H]2OC(C)C)n1` (racemic), the Activity [1] was “Non-toxic”, the Activity [2] was “Non-toxic” and the “diameter of the inhibition zone (DIZ)” value [5] was >14 mm. For the same compound, the Activity [6] was “Non-toxic”.
